Results: ChEMBL document CHEMBL1124186, “Synthesis and evaluation of tylosin-related macrolides modified at the aldehyde function: a new series of orally effective antibiotics” (1988)
Values after ≈ are worked out from the molar mass of the structure shown.

Experiments:
Streptococcus pyogenes [1] = assay: Activity against Streptococcus pyogenes C203 when administered orally; assay type: functional; details: po
Method in brief: (§1)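 Mouse protection test: infected mice were dosed twice, at 1 and 5 h postinfection, either subcutaneously or orally. […] The result is expressed as ED50 in mg/kg × 2.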

Streptococcus pyogenes [2] = assay: Activity against Streptococcus pyogenes C203 when administered sc; assay type: functional; method in brief: as §1
Streptococcus pyogenes [3] = assay: Antimicrobial activity against Streptococcus pyogenes C203; assay type: functional
Bacteroides fragilis [4] = assay: In vitro antimicrobial activity against anaerobic bacteria bacteroides fragilis 111; assay type: functional
Bacteroides fragilis [5] = assay: In vitro antimicrobial activity against anaerobic bacteria bacteroides fragilis 1877; assay type: functional
Bacteroides fragilis [6] = assay: In vitro antimicrobial activity against anaerobic bacteria bacteroides fragilis 1936B,; assay type: functional
Eikenella corrodens = assay: In vitro antimicrobial activity against anaerobic bacteria bacteroides corrodens 1874; assay type: functional
Phocaeicola vulgatus = assay: In vitro antimicrobial activity against anaerobic bacteria bacteroides vulgatus 1211; assay type: functional
[7] = test system: Prevotella melaninogenica; assay: In vitro antimicrobial activity against anaerobic bacteria bacteroides melaninogenicus 1856,; assay type: functional
[8] = test system: Bacteroides thetaiotaomicron; assay: In vitro antimicrobial activity against anaerobic bacteria bacteroides thetaiotaomicron 1438; assay type: functional
Clostridioides difficile = assay: In vitro antimicrobial activity against anaerobic bacteria Clostridium difficile 2994; assay type: functional
Clostridium perfringens = assay: In vitro antimicrobial activity against anaerobic bacteria clostridium perfringens 81,; assay type: functional
Clostridium septicum = assay: In vitro antimicrobial activity against anaerobic bacteria clostridium septicum 1128; assay type: functional
Chlamydia trachomatis = assay: In vitro antimicrobial activity against chlamydia trachomatis.; assay type: functional
Fusobacterium = assay: In vitro antimicrobial activity against anaerobic bacteria fusobacterium symbiosum 1470; assay type: functional
Haemophilus influenzae = assay: In vitro antimicrobial activity against Haemophilus influenzae.; assay type: functional
Mus musculus [9] = assay: Peripheral plasma levels in mice after oral administration of 50 mg/kg dose for 2 hr; assay type: functional, organism-based; parameters: dose 50 mg/kg
Method in brief: (§2)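 Mice were given the compound orally and sampled for peripheral plasma at each time point. Plasma was assayed microbiologically against Micrococcus luteus seeded in Antibiotic Medium 1. Inhibition zone sizes were read, and concentrations were calculated from each compound's own standard curve. Each value is the mean of five mice per time point.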

Mus musculus [10] = assay: Peripheral plasma levels in mice after oral administration of 100 mg/kg dose for 4 hr; assay type: functional, organism-based; parameters: dose 100 mg/kg; method in brief: as §2
Mus musculus [11] = assay: Peripheral plasma levels in mice after oral administration of 50 mg/kg dose for 0.25 hr; assay type: functional, organism-based; parameters: dose 50 mg/kg; method in brief: as §2
Mus musculus [12] = assay: Peripheral plasma levels in mice after oral administration of 100 mg/kg dose for 0.25 hr; assay type: functional, organism-based; parameters: dose 100 mg/kg; method in brief: as §2
Mus musculus [13] = assay: Peripheral plasma levels in mice after oral administration of 100 mg/kg dose for 0.5 hr; assay type: functional, organism-based; parameters: dose 100 mg/kg; method in brief: as §2
Mus musculus [14] = assay: Peripheral plasma levels in mice after oral administration of 100 mg/kg dose for 1 hr; assay type: functional, organism-based; parameters: dose 100 mg/kg; method in brief: as §2
Mus musculus [15] = assay: Peripheral plasma levels in mice after oral administration of 100 mg/kg dose for 2 hr; assay type: functional, organism-based; parameters: dose 100 mg/kg; method in brief: as §2
Mus musculus [16] = assay: Peripheral plasma levels in mice after oral administration of 50 mg/kg dose for 1 hr; assay type: functional, organism-based; parameters: dose 50 mg/kg; method in brief: as §2
[17] = In vitro antimicrobial activity against anaerobic bacteria peptostreptococcus intermedius 1264; assay type: functional
[18] = test system: Peptoniphilus asaccharolyticus; assay: In vitro antimicrobial activity against anaerobic bacteria peptococcus asaccharolyticus 1302; assay type: functional
Anaerococcus prevotii = assay: In vitro antimicrobial activity against anaerobic bacteria peptococcus prevoti 1281; assay type: functional
Cutibacterium acnes = assay: In vitro antimicrobial activity against anaerobic bacteria propionibacterium acnes 79; assay type: functional
Staphylococcus aureus = assay: In vitro antimicrobial activity against Staphylococcus aureus X1; assay type: functional
Streptococcus pyogenes [19] = assay: In vivo effective dose against experimental infections in rodent caused by Streptococcus pyogenes C203 when administered sc; assay type: functional
Streptococcus pneumoniae = assay: In vitro antimicrobial activity against Streptococcus pneumoniae; assay type: functional
[20] = test system: Staphylococcus epidermidis; assay: In vitro antimicrobial activity against Staphylococcus epidermidis EPI1; assay type: functional
Enterococcus faecium = assay: In vitro antimicrobial activity against Streptococcus faecium X66; assay type: functional, streptococcus fae-cium
Streptococcus pyogenes [21] = assay: In vitro antimicrobial activity against Streptococcus pyogenes C203; assay type: functional
[22] = test system: Prevotella melaninogenica; assay: In vitro antimicrobial activity against anaerobic bacteria bacteroides melaninogenicus 2736; assay type: functional
[23] = test system: Fusobacterium necrophorum; assay: In vitro antimicrobial activity against anaerobic bacteria usobacterium necrophorum 6054A; assay type: functional
Mus musculus [24] = assay: Peripheral plasma levels in mice after oral administration of 50 mg/kg dose for 0.5 hr; assay type: functional, organism-based; parameters: dose 50 mg/kg; method in brief: as §2
Collinsella aerofaciens = assay: In vitro antimicrobial activity against anaerobic bacteria eubacterium aerofaciens 1235; assay type: functional
[25] = test system: Peptostreptococcus anaerobius; assay: In vitro antimicrobial activity against anaerobic bacteria eubacterium peptostreptococcus anaerobius 1428,; assay type: functional
Streptococcus pyogenes [26] = assay: Effective dose against Streptococcus pyogenes C203 when administered sc; assay type: functional; method in brief: as §1

## CC[C@H]1OC(=O)C[C@@H](O)[C@H](C)[C@@H](O[C@@H]2O[C@H](C)[C@@H](OC(C)=O)[C@H](N(C)C)[C@H]2OC(C)=O)[C@@H](CCOc2ccccc2)C[C@@H](C)C(=O)/C=C/C(C)=C/[C@@H]1CO[C@@H]1O[C@H](C)[C@@H](O)[C@@H](OC)[C@H]1OC
Streptococcus pyogenes [1]
  ED50: 16 mg/kg
Streptococcus pyogenes [2]
  ED50: 2.9 mg/kg
Streptococcus pyogenes [3]
  MIC: 0.5 µg/mL (≈ 0.535 µM)

## CC[C@H]1OC(=O)C[C@@H](O)[C@H](C)[C@@H](O[C@@H]2O[C@H](C)[C@@H](O[C@H]3C[C@@](C)(O)[C@@H](O)[C@H](C)O3)[C@H](N(C)C)[C@H]2OC(C)=O)[C@@H](CCOc2ccccc2)C[C@@H](C)C(=O)/C=C/C(C)=C/[C@@H]1CO[C@@H]1O[C@H](C)[C@@H](O)[C@@H](OC)[C@H]1OC
Streptococcus pyogenes [1]
  ED50: 76.5 mg/kg
Streptococcus pyogenes [2]
  ED50: > 10 mg/kg
Streptococcus pyogenes [3]
  MIC: 4 µg/mL (≈ 3.86 µM)

## CC[C@H]1OC(=O)C[C@@H](O)[C@H](C)[C@@H](O[C@@H]2O[C@H](C)[C@@H](O[C@H]3C[C@@](C)(O)[C@@H](O)[C@H](C)O3)[C@H](N(C)C)[C@H]2O)[C@@H](CCCl)C[C@@H](C)C(=O)/C=C/C(C)=C/[C@@H]1CO[C@@H]1O[C@H](C)[C@@H](O)[C@@H](OC)[C@H]1OC
Bacteroides fragilis [4]
  MIC: 8 µg/mL (≈ 8.54 µM)
Bacteroides fragilis [5]
  MIC: 4 µg/mL (≈ 4.27 µM)
Bacteroides fragilis [6]
  MIC: 4 µg/mL (≈ 4.27 µM)
Eikenella corrodens
  MIC: 4 µg/mL (≈ 4.27 µM)
Phocaeicola vulgatus
  MIC: 1 µg/mL (≈ 1.07 µM)
[7]
  MIC: 2 µg/mL (≈ 2.14 µM)
[8]
  MIC: 2 µg/mL (≈ 2.14 µM)
Clostridioides difficile
  MIC: < 0.5 µg/mL
Clostridium perfringens
  MIC: < 0.5 µg/mL
Clostridium septicum
  MIC: < 0.5 µg/mL
Chlamydia trachomatis
  MIC: 1 µg/mL (≈ 1.07 µM)
Fusobacterium
  MIC: 4 µg/mL (≈ 4.27 µM)
Haemophilus influenzae
  MIC: > 128 µg/mL
Mus musculus [9]
  Concentration: 0.5 µg/mL
Mus musculus [10]
  Concentration: 0.4 µg/mL
Mus musculus [11]
  Concentration: 1.9 µg/mL
Mus musculus [12]
  Concentration: 10 µg/mL
Mus musculus [13]
  Concentration: 8.8 µg/mL
Mus musculus [14]
  Concentration: 3 µg/mL
Mus musculus [15]
  Concentration: 1.3 µg/mL
Mus musculus [16]
  Concentration: 0.9 µg/mL
[17]
  MIC: 64 µg/mL (≈ 68.3 µM)
[18]
  MIC: 32 µg/mL (≈ 34.2 µM)
Anaerococcus prevotii
  MIC: 8 µg/mL (≈ 8.54 µM)
Cutibacterium acnes
  MIC: > 128 µg/mL
Staphylococcus aureus
  MIC: 1 µg/mL (≈ 1.07 µM)
Streptococcus pyogenes [19]
  ED50: > 6.3 mg/kg
Streptococcus pneumoniae
  MIC: 32 µg/mL (≈ 34.2 µM)
[20]
  MIC: 1 µg/mL (≈ 1.07 µM)
Enterococcus faecium
  MIC: > 128 µg/mL
Streptococcus pyogenes [21]
  MIC: 2 µg/mL (≈ 2.14 µM)
[22]
  MIC: 2 µg/mL (≈ 2.14 µM)
[23]
  MIC: > 128 µg/mL
Mus musculus [24]
  Concentration: 1.9 µg/mL
Collinsella aerofaciens
  MIC: 64 µg/mL (≈ 68.3 µM)
[25]
  MIC: 4 µg/mL (≈ 4.27 µM)

## CC[C@H]1OC(=O)C[C@@H](O)[C@H](C)[C@@H](O[C@@H]2O[C@H](C)[C@@H](O[C@H]3C[C@@](C)(O)[C@@H](O)[C@H](C)O3)[C@H](N(C)C)[C@H]2O)[C@@H](C)C[C@@H](C)C(=O)/C=C/C(C)=C/[C@@H]1CO[C@@H]1O[C@H](C)[C@@H](O)[C@@H](O)[C@H]1OC [DEFORMYLMACROCIN]
Haemophilus influenzae
  MIC: > 128 µg/mL
Staphylococcus aureus
  MIC: 2 µg/mL (≈ 2.29 µM)
Streptococcus pyogenes [26]
  ED50: > 10 mg/kg
Streptococcus pyogenes [19]
  ED50: > 10 mg/kg
Streptococcus pneumoniae
  MIC: 64 µg/mL (≈ 73.2 µM)
[20]
  MIC: 2 µg/mL (≈ 2.29 µM)
Enterococcus faecium
  MIC: 128 µg/mL (≈ 146 µM)
Streptococcus pyogenes [21]
  MIC: 2 µg/mL (≈ 2.29 µM)
Streptococcus pyogenes [3]
  MIC: 2 µg/mL (≈ 2.29 µM)
